# Assay outcomes (PubChem BioAssay)
# SDO1 yeast rescue: compounds rescuing growth of sdo1-depleted yeast, bone marrow failure model. z-score at 10 µM. S. cerevisiae sdo1-depleted JHY4D growth rescue, OD600 30 h; stronger effect = higher value; pdr5 snq2 efflux-pump mutant strain. AID 817. actives 0.21% (n = 140,000);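 active means z-score above 3 at both the 24 hr and the 30 hr optical density reads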
# Insulin prom up: MIN6 insulin promoter up-regulation; MIN6 insulin promoter-GFP reporter, high-content imaging; stronger effect = higher value; z-score at 5 µM; actives 0.3% (n = 190,000);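 active means z-score above 3 at 5 µM with at least 500 cells counted in the well; inconclusive means wells under 500 cells, flagged as cytotoxic or low count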
# ABCB1 inh: blocks JC-1 efflux by human ABCB1 transporter; inhibition, % at 6.6 µM; P08183; AID 1326; actives 0.067% (n = 190,000); CCRF-Adr cells, flow cytometry; in the data active means inhibition above about 40%;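 further: higher value means more JC-1 retained so stronger ABCB1 efflux block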
# Autophagy mod: alters autophagy in cells. actives 0.98% (n = 190,000). MEF GFP-LC3 puncta imaging; test concentration mostly 10 µM. calls only at 10 µM (by protocol). AID 463193;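 active means percentage of spot-positive cells more than 3 SD above its plate mean, without a fluorescence outlier flag or 80% toxicity; inconclusive means no clear call, values can overlap the other calls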
# ROMK primary: human ROMK K+ channel modulation, primary screen. actives 2% (n = 130,000). Tet-inducible ROMK, thallium flux fluorescence; actives lie on both sides. B-score at 10 µM. AID 1918. P48048;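 active means signal ratio slope over the read window, or its plate-corrected B-score, at least 3 SD from the plate mean, either direction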;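 further: B-score of the F/F0 ratio slope over 7 to 12 s after thallium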
# Target sequence (P48048 whole entry, looked up): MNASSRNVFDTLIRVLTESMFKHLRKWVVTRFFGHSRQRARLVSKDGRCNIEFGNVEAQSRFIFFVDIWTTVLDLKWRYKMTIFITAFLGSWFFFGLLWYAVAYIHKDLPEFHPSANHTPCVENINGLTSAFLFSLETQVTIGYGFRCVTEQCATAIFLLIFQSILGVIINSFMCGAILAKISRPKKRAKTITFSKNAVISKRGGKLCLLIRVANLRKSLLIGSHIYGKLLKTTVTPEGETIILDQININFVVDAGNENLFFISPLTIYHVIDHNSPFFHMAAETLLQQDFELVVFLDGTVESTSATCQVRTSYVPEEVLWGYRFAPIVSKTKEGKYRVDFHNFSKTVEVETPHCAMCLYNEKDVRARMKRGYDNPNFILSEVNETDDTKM
# ABCG2 inh: inhibitors of human ABCG2 transporter, ABCB1 counter-screen. Q9UNQ0. IgMXP3 cells, JC-1 efflux, flow cytometry. inhibition, % at 6.6 µM. actives 0.1% (n = 190,000). AID 1325;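 active means inhibition above 80%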
#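 test system = two drug-resistant human cell lines, ABCG2 and ABCB1 | amount = 3 million cells/mL final, two lines in 1:1 ratio | reagent = JC-1 transporter substrate | doses = one concentration, 6.6 µM final | incubation = 10 min at 25 °C | signal = flow cytometric JC-1 green MFI at 530 nm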
# ROMK hit retest: human ROMK channel modulation, retest confirmation. shares compounds with ROMK primary. ROMK thallium flux, fluorescence ratio; stronger effect = lower value. normalized thallium flux (F/F0 slope) at 10 µM. actives 54% (n = 3,000);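 active means Flux at 10 µM at least 3 SD below or above vehicle control mean in one or both replicates; inconclusive means no clear call, values can overlap the other calls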
# Hits are given with their value; i = inactive; ? = inconclusive; nt = no result given; + = active, no number. Only some compounds are listed: those with a hit (about 2.3% of all), similar ones and a draw of the others.
SMILES,SDO1 yeast rescue,Insulin prom up,ABCB1 inh,Autophagy mod,ROMK primary,ABCG2 inh,ROMK hit retest
Cc1cc(C)n2nc(SCCOc3ccccc3)nc2n1,nt,i,i,i,i,i,nt
COC(=O)c1ccccc1-c1ccc(C(c2c(C)[nH][nH]c2=O)c2c(C)[nH][nH]c2=O)o1,nt,i,i,i,-3.82,i,?
C=CCc1c(C)[nH]c2c(OC)cccc2c1=S,nt,i,i,i,i,i,nt
O=C(Nc1ccc2c(c1)nc1n2CCN(C2CCCCC2)C1)NC1CCCCC1,i,i,i,i,-3.1,i,0.0418
O=C(Nc1ccccc1)c1ccccc1OCC(O)CN1C(=O)c2ccccc2S1(=O)=O (stereo not drawn),i,i,i,i,nt,i,0.061
O=C(NCc1ccc2c(c1)OCO2)c1cccnc1Cl,nt,i,i,i,i,i,nt
CCn1c(CNc2cccc(Cl)c2)nnc1SCC(=O)OC1CCCCC1,i,nt,i,i,nt,i,0.062
CCOC(=O)C1(Cc2ccccc2)CCN(Cc2ccc3c(c2)OCCO3)CC1,nt,i,i,i,i,i,nt
CCCCCCN1C=CC=C/C1=C\C=C(C#N)C#N,nt,i,nt,nt,-4.37,nt,0.043
CCCN1CCC(NC(=S)Nc2ccc([N+](=O)[O-])cc2)CC1,nt,i,i,i,-4.43,i,0.0563
CCOC(=O)c1c(NC(=O)CSc2nc3ccccc3o2)sc(C(C)=O)c1C,i,i,i,i,-3.3,i,0.059
C=CCN1C(c2cccc(C(F)(F)F)c2)=CS/C1=C(/C#N)c1nnc(N2CCOCC2)n1-c1ccccc1,i,i,i,i,-4.6,i,0.0467
COc1ccccc1CNC(=O)c1ccc(OC(C)C)cc1,nt,i,i,i,i,i,nt
C[C@H]1[C@H](C)CC[C@]2(C)CC[C@]3(C)C(=CC[C@@H]4[C@@]5(C)CC[C@@H](O)[C@](C)(C(=O)O)[C@@H]5CC[C@]43C)[C@H]12,nt,i,nt,nt,nt,nt,i
CCN=c1scc(-c2ccc3c(c2)NC(=O)CO3)n1N=C1CCCC1,i,?,i,i,nt,i,i
COc1cccc(/C=N/NC(=O)CCNc2n[nH]c(=O)[nH]c2=O)c1OC,nt,i,i,i,i,i,nt
Cc1ccc(NC(=O)c2noc3c2CCc2ccccc2-3)cc1,i,nt,i,i,i,i,nt
COc1cccc([C@@H]2Oc3ccc(Br)cc3C(=O)[C@H]2OC(=O)NC2CCCC2)c1,i,i,i,i,i,i,nt
COc1ccc(CNc2nc3nc(C)cc(C)n3n2)cc1,i,nt,i,i,nt,i,nt
CN(C)S(=O)(=O)c1cccc(NC(=O)Cn2cc(C(F)(F)F)cc(Cl)c2=O)c1,nt,i,i,i,i,i,nt
CCOC(=O)/C(=C/c1ccc(F)cc1)NC(C)=O,i,i,i,i,nt,i,nt
CC(C)(C)Nc1nc(Cl)nc(NCc2ccccc2)n1,nt,i,nt,nt,-8.5,nt,0.047
COc1ccc2[nH]c(CN3CCN(C(C)C)C(CCO)C3)c(C)c2c1 (stereo not drawn),nt,i,i,i,-7.8,i,i
Cc1ccc(OCCn2c(CCCO)nc3ccccc32)cc1,i,i,i,i,i,i,nt
C=CCc1cc(/C=N\NC(=O)CSc2nnc(CCCc3ccc(OC)c(C)c3)o2)cc(OC)c1O,i,i,i,i,i,i,nt
SMILES,SDO1 yeast rescue,Insulin prom up,ABCB1 inh,Autophagy mod,ROMK primary,ABCG2 inh,ROMK hit retest
COc1ccc(/C(C)=N\NC(=O)c2ccc3c(c2)OCO3)cc1OC,nt,nt,i,i,i,i,nt
OCC1(Cc2ccccc2)CCN(Cc2ccc(C(F)(F)F)cc2)CC1,nt,i,i,i,i,i,nt
COc1cc2oc(-c3ccc(O)cc3)cc(=O)c2c(OC)c1O,nt,i,nt,nt,nt,nt,nt
NS(=O)(=O)c1ccc(NC(=O)COC(=O)COc2ccccc2)cc1,nt,i,i,i,i,i,nt
Cc1nc2c(sc3nc4c(cc32)COC(C)(C)C4)c(=O)n1CC(=O)NCc1ccco1,i,nt,i,i,4.1,i,i
CCN(c1ccccc1)S(=O)(=O)c1ccc(N)c(OC)c1,i,nt,i,i,3.49,i,i
c1ccc(CC2CCN(C3=Nc4cccc5cccc3c45)CC2)cc1,i,nt,i,+,-4.39,i,0.0621
O=C(O)COc1ccc2occ(C(=O)c3ccccc3)c2c1,i,i,i,i,nt,i,nt
CCC(=O)NC1=C(Cl)C(=O)C(NC(=O)CC)=C(Cl)C1=O,nt,i,nt,nt,nt,nt,nt
CN1CCCN(S(=O)(=O)c2ccc(Cl)c(Cl)c2)CC1,nt,i,i,i,i,i,nt
Cc1ccc(CN2C3CCCC2CC(NC(=O)c2ccc(C)cc2)C3)cc1 (stereo not drawn),nt,i,i,i,-2.75,i,0.0558
COc1ccc(N2CC(O)=C(c3nc4ccccc4s3)C2=N)cc1,i,i,i,i,nt,i,nt
CS(=O)(=O)n1nc(OC(=O)c2cccc3ccccc23)cc1N,i,i,i,i,i,i,nt
CCOc1cccc(N(C(=O)Cc2cccs2)C(C(=O)NC2CCCCC2)c2cccn2C)c1 (stereo not drawn),i,nt,i,i,-4.41,i,0.062
COC(=O)CSc1nc2ccc(NC(=O)c3ccccc3C(=O)N3CCOCC3)cc2s1,i,i,i,i,nt,i,nt
O=C1CC(N2CCN(Cc3ccc4c(c3)OCO4)CC2)C(=O)N1c1cccc(Cl)c1 (stereo not drawn),i,i,i,i,i,i,nt
O=C(OCC(=O)N1CCc2ccccc21)c1nc(Cl)ccc1Cl,nt,i,i,i,i,i,nt
COc1cc2c3c(c1)C(C)=CC(C)(C)N3C(=O)C2=O,nt,i,i,i,i,i,nt
NS(=O)(=O)c1ccc(NC(=S)NC(=O)c2ccc(Br)o2)cc1,nt,i,i,i,nt,i,nt
CC(C)CC(=O)/C(=C\c1ccc(Cl)cc1Cl)n1cncn1,i,i,i,i,-7.07,i,0.0464
CN1CCC(N(C)C(=O)c2cc(=O)c3ccccc3o2)CC1,nt,i,i,i,i,i,nt
O=C(COC(=O)C1CC1)Nc1ccc2c(c1)OCO2,nt,i,i,i,i,i,nt
Cc1ccc(/C(=N\O)c2oc3c(C)c4oc(=O)cc(C)c4cc3c2C)cc1,i,?,i,i,2.92,i,0.115
O=C(COC(=O)c1ccc(Cl)nc1)c1ccc2c(c1)OCCO2,nt,i,i,i,-2.2,i,i
CS(=O)(=O)n1nc(OC(=O)c2cc(Br)ccc2Cl)cc1N,nt,i,i,i,-3,i,0.054
Cc1ccc(-c2nn(-c3ccccc3)cc2CSC(=N)N)cc1,i,i,i,i,nt,i,0.0522
COc1ccc2[nH]c3c(NCCC4=CCCCC4)ncnc3c2c1,nt,nt,i,i,i,i,nt
